The results in this text go back to paper PMC11532418 (Scientific Reports, 2024).

One assay has as its system NIH/3T3. Kind of assay: MTT cytotoxic bioassay on normal cell line. The format is cell-based. The note with it: Mus musculus, NIH3T3, 72 h, read-out: IC50 ± SD. Put shortly: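 NIH/3T3 fibroblasts were grown in high-glucose DMEM with 10% FBS and 1% penicillin-streptomycin under humidified 5% CO2. 1.0 × 10^4 cells/well were precultured for 16 h, then exposed for 72 h in fresh medium (reference drug at 1–200 µM). MTT (0.50 mg/ml final) was added for 4 h, and formazan was dissolved in DMSO. A570 − A630 gave % viability. IC50 is mean ± SD of three independent experiments.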

Assay [1] addresses T1, DPP4 enzyme (Homo sapiens, UniProt P27487). The experiment in a line: biochemical. The note with it: read-out: % DPP4 Enzyme Inhibition, at 20 µM.
The target of assay [2] is T1, DPP4 enzyme. Kind of assay: Kinetic study of DPP4 inhibition. The class given is biochemical. Put shortly:
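DPP4 inhibition kinetics with fluorogenic substrate H-Gly-Pro-AMC at different substrate-to-enzyme concentration ratios, test compound at four concentrations (0.5, 5, 25 and 50 µM). Double-reciprocal plots of 1/velocity vs 1/[substrate] fitted by weighted least squares, assuming velocity variance is a constant percentage of v. Lineweaver–Burk slopes were replotted against inhibitor concentration, and Ki was taken as the negative X-axis intercept.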

T1 sequence (P27487 whole entry): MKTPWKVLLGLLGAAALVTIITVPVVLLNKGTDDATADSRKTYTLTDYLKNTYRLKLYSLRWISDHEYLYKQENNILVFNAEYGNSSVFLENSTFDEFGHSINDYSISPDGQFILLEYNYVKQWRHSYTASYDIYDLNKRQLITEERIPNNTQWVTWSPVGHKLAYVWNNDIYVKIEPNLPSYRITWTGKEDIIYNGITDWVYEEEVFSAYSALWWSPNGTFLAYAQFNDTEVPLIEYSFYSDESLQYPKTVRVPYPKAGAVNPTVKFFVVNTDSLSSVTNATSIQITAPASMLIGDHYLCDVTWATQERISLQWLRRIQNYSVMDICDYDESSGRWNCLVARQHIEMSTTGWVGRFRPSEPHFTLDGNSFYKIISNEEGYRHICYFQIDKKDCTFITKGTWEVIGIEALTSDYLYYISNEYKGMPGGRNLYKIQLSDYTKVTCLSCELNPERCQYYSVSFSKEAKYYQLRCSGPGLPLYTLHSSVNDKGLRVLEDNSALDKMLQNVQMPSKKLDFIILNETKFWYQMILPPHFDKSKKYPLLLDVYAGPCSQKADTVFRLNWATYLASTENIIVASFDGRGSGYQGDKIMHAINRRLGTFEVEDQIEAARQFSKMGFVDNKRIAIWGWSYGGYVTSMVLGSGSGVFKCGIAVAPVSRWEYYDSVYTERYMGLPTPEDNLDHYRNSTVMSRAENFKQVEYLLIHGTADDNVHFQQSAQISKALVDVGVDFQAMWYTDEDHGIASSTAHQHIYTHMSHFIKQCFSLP

With `Cn1c(=O)cc(N2CCC(N)CC2)n(Cc2nc3ccccc3c(=O)n2-c2ccccc2)c1=O` [9a, 6-(4-Aminopiperidin-1-yl)-3-methyl-1-((4-oxo-3-phenyl-3,4-dihydroquinazolin-2-yl)methyl)pyrimidine-2,4(1 H,3 H)-dione], the IC50 in the assay with NIH/3T3 turned out to be 88.1 ± 3.22 µM.

`Cn1c(=O)cc(N2CCC(N)CC2)n(Cc2nc3ccccc3c(=O)n2-c2ccc(F)cc2)c1=O` [9b, 6-(4-Aminopiperidin-1-yl)-1-((3-(4-fluorophenyl)-4-oxo-3,4-dihydroquinazolin-2-yl)methyl)-3-methylpyrimidine-2,4(1 H,3 H)-dione]: in the assay on NIH/3T3, the IC50 is 62.9 ± 1.98 µM.

Regarding `Cn1c(=O)cc(N2CCC(N)CC2)n(Cc2nc3ccccc3c(=O)n2-c2ccc(Cl)cc2)c1=O` [9c, 6-(4-Aminopiperidin-1-yl)-1-((3-(4-chlorophenyl)-4-oxo-3,4-dihydroquinazolin-2-yl)methyl)-3-methylpyrimidine-2,4(1 H,3 H)-dione], the inhibition at 20 µM on DPP4 enzyme [1] is > 50%. Moreover, the IC50 with NIH/3T3 was determined as 72.2 ± 3.91 µM.

As for `Cc1ccc(-n2c(Cn3c(N4CCC(N)CC4)cc(=O)n(C)c3=O)nc3ccccc3c2=O)cc1` [9d, 6-(4-Aminopiperidin-1-yl)-3-methyl-1-((4-oxo-3-(p-tolyl)-3,4-dihydroquinazolin-2-yl)methyl)pyrimidine-2,4(1 H,3 H)-dione], in the assay with NIH/3T3, the half-inhibitory concentration (IC50) came out at 39.3 ± 1.05 µM.

Consider `Cn1c(=O)cc(N2CCC(N)CC2)n(Cc2nc3ccccc3c(=O)n2-c2cccc(C(F)(F)F)c2)c1=O` [9e, 6-(4-Aminopiperidin-1-yl)-3-methyl-1-((4-oxo-3-(3-(trifluoromethyl)phenyl)-3,4-dihydroquinazolin-2-yl)methyl)pyrimidine-2,4(1 H,3 H)-dione], for which the IC50 in the assay on NIH/3T3 amounted to 81.5 ± 5.94 µM.

As to `Cn1c(=O)cc(N2CCC(N)CC2)n(Cc2nc3ccccc3c(=O)n2-c2ccc(F)c(Cl)c2)c1=O` [9f, 6-(4-Aminopiperidin-1-yl)-1-((3-(3-chloro-4-fluorophenyl)-4-oxo-3,4-dihydroquinazolin-2-yl)methyl)-3-methylpyrimidine-2,4(1 H,3 H)-dione], the IC50 in the assay with NIH/3T3 was 43.4 ± 1.02 µM.

Turning to `Cn1c(=O)cc(N2CCC(N)CC2)n(Cc2nc3ccc(Br)cc3c(=O)n2-c2ccccc2)c1=O` [9g, 6-(4-Aminopiperidin-1-yl)-1-((6-bromo-4-oxo-3-phenyl-3,4-dihydroquinazolin-2-yl)methyl)-3-methylpyrimidine-2,4(1 H,3 H)-dione], the IC50 with NIH/3T3 amounted to 102 ± 4.05 µM.

For the compound `Cn1c(=O)cc(N2CCC(N)CC2)n(Cc2nc3ccc(Br)cc3c(=O)n2-c2ccc(F)cc2)c1=O` [9h, 6-(4-Aminopiperidin-1-yl)-1-((6-bromo-3-(4-fluorophenyl)-4-oxo-3,4-dihydroquinazolin-2-yl)methyl)-3-methylpyrimidine-2,4(1 H,3 H)-dione], the IC50 with NIH/3T3 turned out to be 89.7 ± 3.76 µM.

On DPP4 enzyme [2], `Cn1c(=O)cc(N2CCC(N)CC2)n(Cc2nc3ccc(Br)cc3c(=O)n2-c2ccc(Cl)cc2)c1=O` [9i, 6-(4-Aminopiperidin-1-yl)-1-((6-bromo-3-(4-chlorophenyl)-4-oxo-3,4-dihydroquinazolin-2-yl)methyl)-3-methylpyrimidine-2,4(1 H,3 H)-dione] had a Ki of 12 µM. The type of inhibition entry at DPP4 enzyme [2] (Lineweaver-Burk plot) is recorded as “competitive”. Moreover, the IC50 in the assay on NIH/3T3 is 76.9 ± 2.58 µM.

`Cn1c(=O)cc(N2CCC(N)CC2)n(Cc2nc3ccc(Br)cc3c(=O)n2-c2ccc(Br)cc2)c1=O` [9j, 6-(4-Aminopiperidin-1-yl)-1-((6-bromo-3-(4-bromophenyl)-4-oxo-3,4-dihydroquinazolin-2-yl)methyl)-3-methylpyrimidine-2,4(1 H,3 H)-dione]: the inhibition at 20 µM at DPP4 enzyme [1] was > 50%. For the same compound, the IC50 with NIH/3T3 stood at 91 ± 1.98 µM.

With `Cn1c(=O)cc(N2CCC(N)CC2)n(Cc2nc3ccc(Br)cc3c(=O)n2-c2cccc(F)c2)c1=O` [9k, 6-(4-Aminopiperidin-1-yl)-1-((6-bromo-3-(3-fluorophenyl)-4-oxo-3,4-dihydroquinazolin-2-yl)methyl)-3-methylpyrimidine-2,4(1 H,3 H)-dione], in the assay on NIH/3T3, the IC50 amounted to 68.4 ± 3.01 µM.

For the compound `Cn1c(=O)cc(N2CCC(N)CC2)n(Cc2nc3ccc(Br)cc3c(=O)n2-c2cccc(Br)c2)c1=O` [9l, 6-(4-Aminopiperidin-1-yl)-1-((6-bromo-3-(3-bromophenyl)-4-oxo-3,4-dihydroquinazolin-2-yl)methyl)-3-methylpyrimidine-2,4(1 H,3 H)-dione], the IC50 in the assay with NIH/3T3 turned out to be 78.1 ± 2.95 µM.

As for `N[C@@H](CC(=O)N1CCn2c(nnc2C(F)(F)F)C1)Cc1cc(F)c(F)cc1F` [Sitagliptin, reference compound], the IC50 in the assay with NIH/3T3 stood at 111 ± 5.85 µM.
